Results: ChEMBL document CHEMBL5058577, “EUbOPEN Chemogenomics Library 2 (Multiplex)” (2022)

Tested on: Fibroblast
Experiment: Multiplex assay against human fibroblast
Assay type: toxicity, cell-based
Outline: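 At seeding, live cells were stained with Hoechst33342, BioTracker Green Microtubule Cytoskeleton Dye, MitoTracker Red and Annexin V Alexa Fluor 680. After compound addition they were imaged on a CQ1 microscope at 37°C and 5% CO2, and CellPathfinder machine-learning gating sorted them into Hoechst high-intensity objects or normal cells, with normal cells further split into healthy, pyknosed or fragmented nuclei and pyknosed cells into mitotic or apoptotic. Tubulin, mitochondrial-mass and membrane-permeability phenotypes are given as per cents of cells with healthy nuclei.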

[1] = 12 h, 1 µM, compound concentration 1 uM, replicate 1
[2] = 12 h, 1 µM, compound concentration 1 uM, replicate 2
[3] = 12 h, 10 µM, compound concentration 10 uM, replicate 1
[4] = 12 h, 10 µM, compound concentration 10 uM, replicate 2
[5] = 24 h, 1 µM, compound concentration 1 uM, replicate 1
[6] = 24 h, 1 µM, compound concentration 1 uM, replicate 2
[7] = 24 h, 10 µM, compound concentration 10 uM, replicate 1
[8] = 24 h, 10 µM, compound concentration 10 uM, replicate 2
[9] = 48 h, 1 µM, compound concentration 1 uM, replicate 1
[10] = 48 h, 1 µM, compound concentration 1 uM, replicate 2
[11] = 48 h, 10 µM, compound concentration 10 uM, replicate 1
[12] = 48 h, 10 µM, compound concentration 10 uM, replicate 2

Question: How did the “Population Apoptotic (%)” value [1] turn out when `Cc1cc(NC(=O)NCCN2CCC(O)(Cc3ccccc3)CC2)c2ccccc2n1` [PALOSURAN] was run?
Answer: 37%

Question: And the “Population Fragmented Nuclei (%)” value [1]?
Answer: 10%

Question: And the “Population Healthy Nuclei (%)” value [1]?
Answer: 77%

Question: And the “Population Hoechst High Intensity Objects (%)” value [1]?
Answer: 2%

Question: What about the “Population Membrane Permeable-Phenotype (%)” value [1] of the same compound?
Answer: 3%

Question: What about the “Population Mitochondria Different-Phenotype (%)” value [1] of the same compound?
Answer: 1%

Question: And the “Population Mitotic Cells (%)” value [1]?
Answer: 62%

Question: And the “Population Normal (%)” value [1]?
Answer: 97%

Question: And the “Population Pyknosed Nuclei (%)” value [1]?
Answer: 12%

Question: What about the “Population Tubulin-Different-Phenotype (%)” value [1] of the same compound?
Answer: 19%

Question: What about the “Total Cell Count” value [1] of the same compound?
Answer: 133

Question: And the “Population Apoptotic (%)” value [2]?
Answer: 40%

Question: And the “Population Fragmented Nuclei (%)” value [2]?
Answer: 26%

Question: And the “Population Healthy Nuclei (%)” value [2]?
Answer: 44%

Question: And the “Population Hoechst High Intensity Objects (%)” value [2]?
Answer: 9%

Question: What about the “Population Membrane Permeable-Phenotype (%)” value [2] of the same compound?
Answer: 1%

Question: What about the “Population Mitochondria Different-Phenotype (%)” value [2] of the same compound?
Answer: 13%

Question: What about the “Population Mitotic Cells (%)” value [2] of the same compound?
Answer: 59%

Question: And the “Population Normal (%)” value [2]?
Answer: 90%

Question: What about the “Population Pyknosed Nuclei (%)” value [2] of the same compound?
Answer: 28%

Question: And the “Population Tubulin-Different-Phenotype (%)” value [2]?
Answer: 46%

Question: What about the “Total Cell Count” value [2] of the same compound?
Answer: 143

Question: What about the “Population Apoptotic (%)” value [3] of the same compound?
Answer: 40%

Question: What about the “Population Fragmented Nuclei (%)” value [3] of the same compound?
Answer: 14%

Question: What about the “Population Healthy Nuclei (%)” value [3] of the same compound?
Answer: 69%

Question: What about the “Population Hoechst High Intensity Objects (%)” value [3] of the same compound?
Answer: 1%

Question: And the “Population Membrane Permeable-Phenotype (%)” value [3]?
Answer: 0%

Question: And the “Population Mitochondria Different-Phenotype (%)” value [3]?
Answer: 13%

Question: What about the “Population Mitotic Cells (%)” value [3] of the same compound?
Answer: 59%

Question: What about the “Population Normal (%)” value [3] of the same compound?
Answer: 98%

Question: And the “Population Pyknosed Nuclei (%)” value [3]?
Answer: 15%

Question: What about the “Population Tubulin-Different-Phenotype (%)” value [3] of the same compound?
Answer: 37%

Question: And the “Total Cell Count” value [3]?
Answer: 178

Question: What about the “Population Apoptotic (%)” value [4] of the same compound?
Answer: 41%

Question: And the “Population Fragmented Nuclei (%)” value [4]?
Answer: 28%

Question: What about the “Population Healthy Nuclei (%)” value [4] of the same compound?
Answer: 49%

Question: And the “Population Hoechst High Intensity Objects (%)” value [4]?
Answer: 6%

Question: What about the “Population Membrane Permeable-Phenotype (%)” value [4] of the same compound?
Answer: 3%

Question: What about the “Population Mitochondria Different-Phenotype (%)” value [4] of the same compound?
Answer: 3%

Question: What about the “Population Mitotic Cells (%)” value [4] of the same compound?
Answer: 58%

Question: And the “Population Normal (%)” value [4]?
Answer: 93%

Question: What about the “Population Pyknosed Nuclei (%)” value [4] of the same compound?
Answer: 22%

Question: What about the “Population Tubulin-Different-Phenotype (%)” value [4] of the same compound?
Answer: 51%

Question: And the “Total Cell Count” value [4]?
Answer: 113

Question: What about the “Population Apoptotic (%)” value [5] of the same compound?
Answer: 53%

Question: And the “Population Fragmented Nuclei (%)” value [5]?
Answer: 15%

Question: And the “Population Healthy Nuclei (%)” value [5]?
Answer: 73%

Question: And the “Population Hoechst High Intensity Objects (%)” value [5]?
Answer: 2%

Question: What about the “Population Membrane Permeable-Phenotype (%)” value [5] of the same compound?
Answer: 1%

Question: What about the “Population Mitochondria Different-Phenotype (%)” value [5] of the same compound?
Answer: 0%

Question: And the “Population Mitotic Cells (%)” value [5]?
Answer: 46%

Question: And the “Population Normal (%)” value [5]?
Answer: 97%

Question: What about the “Population Pyknosed Nuclei (%)” value [5] of the same compound?
Answer: 10%

Question: And the “Population Tubulin-Different-Phenotype (%)” value [5]?
Answer: 17%

Question: What about the “Total Cell Count” value [5] of the same compound?
Answer: 129

Question: And the “Population Apoptotic (%)” value [6]?
Answer: 40%

Question: And the “Population Fragmented Nuclei (%)” value [6]?
Answer: 27%

Question: And the “Population Healthy Nuclei (%)” value [6]?
Answer: 50%

Question: And the “Population Hoechst High Intensity Objects (%)” value [6]?
Answer: 6%

Question: And the “Population Membrane Permeable-Phenotype (%)” value [6]?
Answer: 14%

Question: What about the “Population Mitochondria Different-Phenotype (%)” value [6] of the same compound?
Answer: 21%

Question: What about the “Population Mitotic Cells (%)” value [6] of the same compound?
Answer: 60%

Question: And the “Population Normal (%)” value [6]?
Answer: 93%

Question: What about the “Population Pyknosed Nuclei (%)” value [6] of the same compound?
Answer: 22%

Question: What about the “Population Tubulin-Different-Phenotype (%)” value [6] of the same compound?
Answer: 62%

Question: What about the “Total Cell Count” value [6] of the same compound?
Answer: 119

Question: What about the “Population Apoptotic (%)” value [7] of the same compound?
Answer: 42%

Question: What about the “Population Fragmented Nuclei (%)” value [7] of the same compound?
Answer: 14%

Question: And the “Population Healthy Nuclei (%)” value [7]?
Answer: 77%

Question: And the “Population Hoechst High Intensity Objects (%)” value [7]?
Answer: 1%

Question: What about the “Population Membrane Permeable-Phenotype (%)” value [7] of the same compound?
Answer: 0%

Question: What about the “Population Mitochondria Different-Phenotype (%)” value [7] of the same compound?
Answer: 8%

Question: And the “Population Mitotic Cells (%)” value [7]?
Answer: 57%

Question: And the “Population Normal (%)” value [7]?
Answer: 98%

Question: And the “Population Pyknosed Nuclei (%)” value [7]?
Answer: 8%

Question: And the “Population Tubulin-Different-Phenotype (%)” value [7]?
Answer: 37%

Question: What about the “Total Cell Count” value [7] of the same compound?
Answer: 178

Question: What about the “Population Apoptotic (%)” value [8] of the same compound?
Answer: 60%

Question: And the “Population Fragmented Nuclei (%)” value [8]?
Answer: 30%

Question: What about the “Population Healthy Nuclei (%)” value [8] of the same compound?
Answer: 47%

Question: And the “Population Hoechst High Intensity Objects (%)” value [8]?
Answer: 3%

Question: What about the “Population Membrane Permeable-Phenotype (%)” value [8] of the same compound?
Answer: 3%

Question: And the “Population Mitochondria Different-Phenotype (%)” value [8]?
Answer: 1%

Question: What about the “Population Mitotic Cells (%)” value [8] of the same compound?
Answer: 40%

Question: And the “Population Normal (%)” value [8]?
Answer: 96%

Question: What about the “Population Pyknosed Nuclei (%)” value [8] of the same compound?
Answer: 22%

Question: And the “Population Tubulin-Different-Phenotype (%)” value [8]?
Answer: 48%

Question: What about the “Total Cell Count” value [8] of the same compound?
Answer: 117

Question: And the “Population Apoptotic (%)” value [9]?
Answer: 50%

Question: And the “Population Fragmented Nuclei (%)” value [9]?
Answer: 16%

Question: And the “Population Healthy Nuclei (%)” value [9]?
Answer: 72%

Question: And the “Population Hoechst High Intensity Objects (%)” value [9]?
Answer: 3%

Question: And the “Population Membrane Permeable-Phenotype (%)” value [9]?
Answer: 0%

Question: What about the “Population Mitochondria Different-Phenotype (%)” value [9] of the same compound?
Answer: 2%

Question: And the “Population Mitotic Cells (%)” value [9]?
Answer: 50%

Question: And the “Population Normal (%)” value [9]?
Answer: 96%

Question: And the “Population Pyknosed Nuclei (%)” value [9]?
Answer: 11%

Question: What about the “Population Tubulin-Different-Phenotype (%)” value [9] of the same compound?
Answer: 15%

Question: What about the “Total Cell Count” value [9] of the same compound?
Answer: 126

Question: And the “Population Apoptotic (%)” value [10]?
Answer: 61%

Question: And the “Population Fragmented Nuclei (%)” value [10]?
Answer: 42%

Question: And the “Population Healthy Nuclei (%)” value [10]?
Answer: 44%

Question: What about the “Population Hoechst High Intensity Objects (%)” value [10] of the same compound?
Answer: 7%

Question: And the “Population Membrane Permeable-Phenotype (%)” value [10]?
Answer: 14%

Question: And the “Population Mitochondria Different-Phenotype (%)” value [10]?
Answer: 14%

Question: What about the “Population Mitotic Cells (%)” value [10] of the same compound?
Answer: 38%

Question: And the “Population Normal (%)” value [10]?
Answer: 92%

Question: And the “Population Pyknosed Nuclei (%)” value [10]?
Answer: 13%

Question: What about the “Population Tubulin-Different-Phenotype (%)” value [10] of the same compound?
Answer: 61%

Question: And the “Total Cell Count” value [10]?
Answer: 149

Question: And the “Population Apoptotic (%)” value [11]?
Answer: 55%

Question: What about the “Population Fragmented Nuclei (%)” value [11] of the same compound?
Answer: 19%

Question: And the “Population Healthy Nuclei (%)” value [11]?
Answer: 69%

Question: What about the “Population Hoechst High Intensity Objects (%)” value [11] of the same compound?
Answer: 5%

Question: What about the “Population Membrane Permeable-Phenotype (%)” value [11] of the same compound?
Answer: 0%

Question: What about the “Population Mitochondria Different-Phenotype (%)” value [11] of the same compound?
Answer: 10%

Question: And the “Population Mitotic Cells (%)” value [11]?
Answer: 44%

Question: And the “Population Normal (%)” value [11]?
Answer: 94%

Question: What about the “Population Pyknosed Nuclei (%)” value [11] of the same compound?
Answer: 10%

Question: What about the “Population Tubulin-Different-Phenotype (%)” value [11] of the same compound?
Answer: 36%

Question: What about the “Total Cell Count” value [11] of the same compound?
Answer: 186

Question: What about the “Population Apoptotic (%)” value [12] of the same compound?
Answer: 61%

Question: And the “Population Fragmented Nuclei (%)” value [12]?
Answer: 38%

Question: What about the “Population Healthy Nuclei (%)” value [12] of the same compound?
Answer: 44%

Question: What about the “Population Hoechst High Intensity Objects (%)” value [12] of the same compound?
Answer: 2%

Question: What about the “Population Membrane Permeable-Phenotype (%)” value [12] of the same compound?
Answer: 2%

Question: What about the “Population Mitochondria Different-Phenotype (%)” value [12] of the same compound?
Answer: 6%

Question: And the “Population Mitotic Cells (%)” value [12]?
Answer: 38%

Question: And the “Population Normal (%)” value [12]?
Answer: 97%

Question: What about the “Population Pyknosed Nuclei (%)” value [12] of the same compound?
Answer: 16%

Question: And the “Population Tubulin-Different-Phenotype (%)” value [12]?
Answer: 61%

Question: What about the “Total Cell Count” value [12] of the same compound?
Answer: 112
